Source: ChEMBL document CHEMBL4118234, “Synthesis and biological evaluation of irreversible EGFR tyrosine kinase inhibitors containing pyrido[3,4-d]pyrimidine scaffold” (Bioorg Med Chem, 2018)

Tests used:
A549 = assay: Cytotoxicity against human A549 cells harboring wild type EGFR assessed as reduction in cell viability after 72 hrs by MTT assay; assay type: cell-based; conditions: A549, 72 h
Method in brief: (§1)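 Cells were kept in RPMI-1640 with 10% heat-inactivated FBS, plus 1% of 100 mM sodium pyruvate for HCC827, at 37 °C and 5% CO2. They were seeded at 3000-5000 per well and pre-incubated 24 h. Final compound concentrations were 0.33, 1, 33, 100, 333, 1000, 3333, 10000 nM for 72 h. MTT was added for 4 h, formazan dissolved in DMSO, and OD read at 490 nm. Inhibition ratios were taken against control culture, and IC50 calculated from them. At least three experiments were run in triplicate.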

NCI-H1975 [1] = assay: Antiproliferative activity against human NCI-H1975 cells harboring EGFR L858R/T790M double mutant after 72 hrs by MTT assay; assay type: functional, cell-based; conditions: NCI-H1975, 72 h; method in brief: as §1
[2] = Solubility of the compound; assay type: physicochemical
[3] = target: Epidermal growth factor receptor (Homo sapiens, UniProt P00533, L858R); assay: Inhibition of EGFR L858R mutant (unknown origin) using Poly(Glu,Tyr) as substrate after 40 mins by Kinase-Glo luminescence assay
[4] = target: Epidermal growth factor receptor (Homo sapiens, UniProt P00533, C797S/L858R/T790M); assay: Inhibition of EGFR L858R/T790M/C797S triple mutant (unknown origin) using Poly(Glu,Tyr) as substrate after 40 mins by Kinase-Glo luminescence assay
[5] = test system: Epidermal growth factor receptor (Homo sapiens), P00533 [L858R,T790M,C797S]; assay: Inhibition of EGFR L858R/T790M/C797S triple mutant (unknown origin) at 500 nM using Poly(Glu,Tyr) as substrate after 40 mins by Kinase-Glo luminescence assay relative to control
Method in brief: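 The reaction ran 40 min at 30 °C in 40 mM Tris pH 7.4, 10 mM MgCl2, 0.1 mg/mL BSA, 1 mM DTT, 10 µM ATP, 25 ng kinase, and 0.2 mg/mL poly(Glu,Tyr); final DMSO was 1%. Remaining ATP was read by Kinase-Glo Plus luminescence. Inhibition was scored relative to no-compound and no-enzyme signals. At least two experiments were run.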

[6] = target: Epidermal growth factor receptor (Homo sapiens, UniProt P00533); assay: Inhibition of wild type EGFR (unknown origin) using Poly(Glu,Tyr) as substrate after 40 mins by Kinase-Glo luminescence assay
[7] = target: Epidermal growth factor receptor (Homo sapiens, UniProt P00533, L858R/T790M); assay: Inhibition of EGFR L858R/T790M double mutant (unknown origin) using Poly(Glu,Tyr) as substrate after 40 mins by Kinase-Glo luminescence assay
HCC827 [8] = assay: Antiproliferative activity against human HCC827 cells harboring EGFR E746 to A750 deletion mutant after 72 hrs by MTT assay; assay type: functional, cell-based; conditions: HCC827, 72 h; method in brief: as §1
HCC827 [9] = assay: Antiproliferative activity against human HCC827 cells harboring EGFR E746 to A750 deletion mutant at 10 uM after 72 hrs by MTT assay relative to control; assay type: functional; method in brief: as §1
NCI-H1975 [10] = assay: Antiproliferative activity against human NCI-H1975 cells harboring EGFR L858R/T790M double mutant at 10 uM after 72 hrs by MTT assay relative to control; assay type: functional; method in brief: as §1
HCC827 [11] = assay: Induction of apoptosis in human HCC827 cells harboring EGFR E746 to A750 deletion mutant assessed as early apoptotic cells at 3 uM after 24 hrs by Annexin V-FITC/propidium iodide staining based flow cytometry (reference value: 1.34 to 1.67%); assay type: functional
HCC827 [12] = assay: Induction of apoptosis in human HCC827 cells harboring EGFR E746 to A750 deletion mutant assessed as late apoptotic cells at 3 uM after 24 hrs by Annexin V-FITC/propidium iodide staining based flow cytometry (reference value: 23.66 to 27.14%); assay type: functional

Sequence of Epidermal growth factor receptor (Homo sapiens, UniProt P00533, C797S/L858R/T790M) (P00533 25-1210 T790M/C797S/L858R limits assumed): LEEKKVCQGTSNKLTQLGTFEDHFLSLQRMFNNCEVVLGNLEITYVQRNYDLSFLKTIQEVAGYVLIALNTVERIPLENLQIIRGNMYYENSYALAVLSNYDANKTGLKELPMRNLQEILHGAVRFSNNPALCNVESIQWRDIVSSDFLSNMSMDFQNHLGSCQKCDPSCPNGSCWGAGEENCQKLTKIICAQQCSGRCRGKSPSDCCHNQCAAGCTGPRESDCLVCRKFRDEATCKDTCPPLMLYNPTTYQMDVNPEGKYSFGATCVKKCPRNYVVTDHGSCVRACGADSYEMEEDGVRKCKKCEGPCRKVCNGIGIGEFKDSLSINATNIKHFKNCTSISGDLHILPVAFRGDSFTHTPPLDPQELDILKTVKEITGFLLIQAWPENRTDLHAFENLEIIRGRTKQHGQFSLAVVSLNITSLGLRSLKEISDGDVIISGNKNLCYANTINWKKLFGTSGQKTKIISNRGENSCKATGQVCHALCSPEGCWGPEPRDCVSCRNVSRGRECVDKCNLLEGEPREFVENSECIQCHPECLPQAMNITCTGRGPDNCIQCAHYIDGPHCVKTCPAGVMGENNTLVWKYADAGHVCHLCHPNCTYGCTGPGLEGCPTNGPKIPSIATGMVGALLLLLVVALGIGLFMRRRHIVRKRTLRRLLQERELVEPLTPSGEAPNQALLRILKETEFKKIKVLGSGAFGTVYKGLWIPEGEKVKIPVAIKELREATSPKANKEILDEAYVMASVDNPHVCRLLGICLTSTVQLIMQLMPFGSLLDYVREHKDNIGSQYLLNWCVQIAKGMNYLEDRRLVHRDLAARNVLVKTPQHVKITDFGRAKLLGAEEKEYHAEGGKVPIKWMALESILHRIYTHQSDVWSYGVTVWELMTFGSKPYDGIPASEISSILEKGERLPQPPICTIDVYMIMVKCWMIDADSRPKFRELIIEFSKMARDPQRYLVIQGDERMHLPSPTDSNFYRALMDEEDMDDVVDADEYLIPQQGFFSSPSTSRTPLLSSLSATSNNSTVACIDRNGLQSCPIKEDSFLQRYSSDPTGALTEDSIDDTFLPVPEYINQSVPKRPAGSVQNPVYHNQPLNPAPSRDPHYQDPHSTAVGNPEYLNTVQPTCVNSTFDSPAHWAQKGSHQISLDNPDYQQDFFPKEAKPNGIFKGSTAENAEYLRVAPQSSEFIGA
Sequence of Epidermal growth factor receptor (Homo sapiens), P00533 [L858R,T790M,C797S] (P00533 whole entry T790M/C797S/L858R): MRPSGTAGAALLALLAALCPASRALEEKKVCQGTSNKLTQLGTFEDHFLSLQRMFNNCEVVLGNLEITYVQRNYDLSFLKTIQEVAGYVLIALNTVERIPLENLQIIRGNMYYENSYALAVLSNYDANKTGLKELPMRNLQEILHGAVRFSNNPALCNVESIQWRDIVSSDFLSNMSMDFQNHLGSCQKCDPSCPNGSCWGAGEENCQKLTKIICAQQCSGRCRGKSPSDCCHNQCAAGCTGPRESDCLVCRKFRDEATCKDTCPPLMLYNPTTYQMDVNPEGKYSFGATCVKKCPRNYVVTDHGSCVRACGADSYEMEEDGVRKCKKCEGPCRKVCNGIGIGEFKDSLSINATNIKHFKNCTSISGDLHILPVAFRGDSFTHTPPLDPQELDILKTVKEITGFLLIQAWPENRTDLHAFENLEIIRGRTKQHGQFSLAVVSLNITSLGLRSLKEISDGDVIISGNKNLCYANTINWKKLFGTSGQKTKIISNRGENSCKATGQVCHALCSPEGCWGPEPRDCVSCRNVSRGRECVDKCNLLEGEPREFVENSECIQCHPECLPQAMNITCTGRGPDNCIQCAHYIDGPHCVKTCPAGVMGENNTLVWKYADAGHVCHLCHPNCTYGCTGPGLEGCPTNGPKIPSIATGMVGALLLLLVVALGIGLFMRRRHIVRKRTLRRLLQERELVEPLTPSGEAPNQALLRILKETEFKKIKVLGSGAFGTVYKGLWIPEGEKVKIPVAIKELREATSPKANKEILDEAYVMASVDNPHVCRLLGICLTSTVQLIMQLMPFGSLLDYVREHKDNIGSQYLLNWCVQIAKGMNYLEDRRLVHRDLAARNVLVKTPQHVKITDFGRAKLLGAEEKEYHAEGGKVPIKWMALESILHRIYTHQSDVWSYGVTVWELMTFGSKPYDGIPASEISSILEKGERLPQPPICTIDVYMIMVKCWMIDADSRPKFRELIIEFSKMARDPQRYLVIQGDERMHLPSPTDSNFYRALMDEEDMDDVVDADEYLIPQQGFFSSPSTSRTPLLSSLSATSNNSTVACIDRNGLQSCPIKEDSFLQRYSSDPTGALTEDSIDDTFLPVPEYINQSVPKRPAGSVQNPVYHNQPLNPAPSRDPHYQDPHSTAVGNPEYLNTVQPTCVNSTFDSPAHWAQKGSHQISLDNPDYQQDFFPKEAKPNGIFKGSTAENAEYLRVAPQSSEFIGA
Sequence of Epidermal growth factor receptor (Homo sapiens, UniProt P00533) (P00533 whole entry): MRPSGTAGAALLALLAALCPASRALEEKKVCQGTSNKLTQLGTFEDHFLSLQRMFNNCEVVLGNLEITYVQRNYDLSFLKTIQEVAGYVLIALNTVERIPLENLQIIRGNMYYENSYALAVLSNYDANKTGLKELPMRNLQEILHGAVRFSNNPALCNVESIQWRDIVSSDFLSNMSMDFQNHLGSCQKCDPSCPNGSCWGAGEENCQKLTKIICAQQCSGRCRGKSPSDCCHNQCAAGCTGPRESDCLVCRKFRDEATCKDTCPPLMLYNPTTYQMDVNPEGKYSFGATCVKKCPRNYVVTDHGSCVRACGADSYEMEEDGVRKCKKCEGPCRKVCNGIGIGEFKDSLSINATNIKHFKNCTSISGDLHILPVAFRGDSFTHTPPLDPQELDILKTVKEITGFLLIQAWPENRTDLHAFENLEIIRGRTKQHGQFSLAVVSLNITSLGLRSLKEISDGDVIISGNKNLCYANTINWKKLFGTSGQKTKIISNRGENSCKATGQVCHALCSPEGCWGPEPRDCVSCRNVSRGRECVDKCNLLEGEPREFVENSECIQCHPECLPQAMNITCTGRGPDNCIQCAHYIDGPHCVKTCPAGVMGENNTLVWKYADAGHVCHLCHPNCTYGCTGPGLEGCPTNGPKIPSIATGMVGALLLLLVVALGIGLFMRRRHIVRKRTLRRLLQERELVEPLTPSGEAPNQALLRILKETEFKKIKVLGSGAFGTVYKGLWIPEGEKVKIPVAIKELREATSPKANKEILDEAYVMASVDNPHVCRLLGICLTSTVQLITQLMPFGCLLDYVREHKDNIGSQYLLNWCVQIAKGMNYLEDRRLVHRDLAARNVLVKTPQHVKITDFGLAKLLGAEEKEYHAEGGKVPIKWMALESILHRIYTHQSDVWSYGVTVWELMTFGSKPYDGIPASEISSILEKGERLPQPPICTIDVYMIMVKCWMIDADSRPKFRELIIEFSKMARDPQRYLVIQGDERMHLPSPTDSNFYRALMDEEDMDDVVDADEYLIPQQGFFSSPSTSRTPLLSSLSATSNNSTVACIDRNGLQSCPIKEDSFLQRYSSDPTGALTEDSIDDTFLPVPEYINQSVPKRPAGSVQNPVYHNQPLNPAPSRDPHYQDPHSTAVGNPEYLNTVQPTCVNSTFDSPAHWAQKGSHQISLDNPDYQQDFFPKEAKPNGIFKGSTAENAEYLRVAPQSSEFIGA
Sequence of Epidermal growth factor receptor (Homo sapiens, UniProt P00533, L858R/T790M) (P00533 25-1210 T790M/L858R limits assumed): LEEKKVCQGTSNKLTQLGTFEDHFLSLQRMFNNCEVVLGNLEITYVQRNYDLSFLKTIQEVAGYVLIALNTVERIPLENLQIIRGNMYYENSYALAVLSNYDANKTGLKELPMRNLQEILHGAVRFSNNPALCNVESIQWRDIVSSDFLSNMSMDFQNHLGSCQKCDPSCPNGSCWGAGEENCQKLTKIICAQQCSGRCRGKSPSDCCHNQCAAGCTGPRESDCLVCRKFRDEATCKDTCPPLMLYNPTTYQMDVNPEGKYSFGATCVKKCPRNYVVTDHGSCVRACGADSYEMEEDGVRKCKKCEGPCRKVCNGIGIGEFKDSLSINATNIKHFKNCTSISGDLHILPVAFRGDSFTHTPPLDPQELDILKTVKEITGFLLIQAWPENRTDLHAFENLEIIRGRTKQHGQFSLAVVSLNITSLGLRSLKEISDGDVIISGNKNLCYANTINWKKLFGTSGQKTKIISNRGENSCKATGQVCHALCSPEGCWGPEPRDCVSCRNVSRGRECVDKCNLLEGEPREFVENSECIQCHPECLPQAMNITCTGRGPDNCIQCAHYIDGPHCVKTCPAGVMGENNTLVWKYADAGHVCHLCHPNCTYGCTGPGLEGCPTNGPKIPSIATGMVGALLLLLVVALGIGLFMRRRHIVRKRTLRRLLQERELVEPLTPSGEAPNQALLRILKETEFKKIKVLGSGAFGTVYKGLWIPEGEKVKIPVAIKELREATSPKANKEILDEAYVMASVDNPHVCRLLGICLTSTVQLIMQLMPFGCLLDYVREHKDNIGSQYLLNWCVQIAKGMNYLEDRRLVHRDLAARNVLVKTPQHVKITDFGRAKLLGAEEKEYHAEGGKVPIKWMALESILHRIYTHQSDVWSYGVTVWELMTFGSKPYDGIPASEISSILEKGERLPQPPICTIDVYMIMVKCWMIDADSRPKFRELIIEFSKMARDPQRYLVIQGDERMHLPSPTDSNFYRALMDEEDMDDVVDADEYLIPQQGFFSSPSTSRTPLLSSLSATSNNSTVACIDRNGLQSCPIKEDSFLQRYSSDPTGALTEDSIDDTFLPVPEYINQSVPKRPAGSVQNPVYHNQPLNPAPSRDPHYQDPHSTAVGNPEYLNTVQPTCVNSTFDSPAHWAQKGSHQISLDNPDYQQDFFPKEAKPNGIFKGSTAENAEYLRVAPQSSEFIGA

Compound | IC50 (A549) [nM] | IC50 (NCI-H1975 [1]) [nM] | solubility [2] | IC50 [3] [nM] | IC50 [6] [nM] | IC50 [7] [nM] | IC50 (HCC827 [8]) [nM] | further results
C=CC(=O)N[C@H]1CCCN(c2nc(Nc3ccccc3)nc3cnc(Nc4ccc(N5CCN(C)CC5)cn4)cc23)C1 | 810 | 1400 | Soluble | 14.2 | 12 | 361 | 73 | IC50 [4]: > 500 nM; inhibition [5]: < 50%
C=CC(=O)Nc1cccc(Nc2cc3c(N4CCCC4)nc(OCC4CCCCC4)nc3cn2)n1 | – | – | Insoluble | – | – | – | > 10000 | –
C=CC(=O)N1CC[C@H](Nc2nc(Nc3ccccc3)nc3cnc(Nc4ccc(N5CCN(C)CC5)cn4)cc23)C1 | 1670 | 860 | Soluble | 10.8 | 9.9 | 238 | 270 | IC50 [4]: > 500 nM; inhibition [5]: < 50%
C=CC(=O)Nc1cccc(Nc2cc3c(N4CCCC4)nc(Nc4cccc(F)c4)nc3cn2)n1 | – | – | Insoluble | – | – | – | > 10000 | Activity (HCC827 [9]): <50%
C=CC(=O)Nc1cccc(Nc2cc3c(N4CCCC4)nc(OCC4CCOCC4)nc3cn2)n1 | – | – | Insoluble | – | – | – | 8700 | –
C=CC(=O)Nc1cccc(Nc2cc3c(N4CCCC4)nc(OCc4ccc(F)cc4)nc3cn2)n1 | – | – | Insoluble | – | – | – | > 10000 | –
C=CC(=O)Nc1cccc(Nc2cc3c(N4CCCC4)nc(Nc4ccccc4)nc3cn2)n1 | – | – | Insoluble | – | – | – | > 10000 | Activity (HCC827 [9]): <50%
C=CC(=O)N[C@@H]1CCN(c2ncnc3cnc(Nc4ccc(N5CCN(C)CC5)cc4OC)cc23)C1 | – | – | – | – | – | – | > 10000 | Activity (HCC827 [9]): <50%
C=CC(=O)N[C@H]1CCN(c2nc(Nc3ccccc3)nc3cnc(Nc4ccc(N5CCN(C)CC5)cn4)cc23)C1 | 640 | 850 | Soluble | 3.2 | 1.5 | 26.5 | 69 | IC50 [4]: 285 nM
C=CC(=O)N[C@@H]1CCCN(c2nc(Nc3ccccc3)nc3cnc(Nc4ccc(N5CCN(C)CC5)cn4)cc23)C1 | 810 | 1750 | Soluble | 6.5 | 5.4 | 164 | 54 | IC50 [4]: > 500 nM; inhibition [5]: < 50%
C=CC(=O)N[C@@H]1CCN(c2ncnc3cnc(Nc4ccc(OCCN(C)C)cc4OC)cc23)C1 | – | – | – | – | – | – | > 10000 | Activity (HCC827 [9]): <50%
C=CC(=O)N1CC[C@@H](Nc2nc(Nc3ccccc3)nc3cnc(Nc4ccc(N5CCN(C)CC5)cn4)cc23)C1 | 650 | 440 | Soluble | 4.6 | 3.3 | 106 | 170 | IC50 [4]: > 500 nM; inhibition [5]: < 50%
C=CC(=O)Nc1cccc(Nc2cc3c(N4CCCC4)nc(OCc4ccccc4)nc3cn2)n1 | – | – | Insoluble | – | – | – | > 10000 | –
C=CC(=O)N[C@@H]1CCN(c2ncnc3cnc(Nc4ccc(N5CCN(C)CC5)cn4)cc23)C1 | – | > 10000 | – | – | – | – | 3520 | Activity (NCI-H1975 [10]): <50%
C=CC(=O)N[C@@H]1CCN(c2ncnc3cnc(Nc4ccc(OCCOC)cc4OC)cc23)C1 | – | – | – | – | – | – | > 10000 | Activity (HCC827 [9]): <50%
C=CC(=O)N[C@@H]1CCN(c2nc(Nc3ccccc3)nc3cnc(Nc4ccc(N5CCN(C)CC5)cn4)cc23)C1 | 1190 | 1440 | Soluble | 4.7 | 2.7 | 36.6 | 20 | –
C=CC(=O)Nc1cc(Nc2nccc(-c3cn(C)c4ccccc34)n2)c(OC)cc1N(C)CCN(C)C [OSIMERTINIB] | 530 | […] | – | – | – | – | 27 | Activity (HCC827 [11]): 8.28%; Activity (HCC827 [12]): 68.1%
C=CC(=O)Nc1cccc(Nc2cc3c(N4CCCC4)nc(OC4CCOCC4)nc3cn2)n1 | – | – | Insoluble | – | – | – | 2740 | –
